Key:
[1] = molecular target: receptor tyrosine kinase IGFR (Homo sapiens, UniProt P08069); test: Preliminary kinase screen, IGFR; assay type: biochemical; conditions: small panel of kinases
[2] = molecular target: cytoplasmic tyrosine kinase Src (Homo sapiens, UniProt P12931); test: Preliminary kinase screen, Src; assay type: biochemical; conditions: small panel of kinases
IKKβ = conditions: ref 22 (Kasinski et al.); cited from earlier work
EGFR = EGFR (Homo sapiens, UniProt P00533); test: Kinase profile screen at 5 μM, EGFR; assay type: biochemical; conditions: read-out: inhibition of EGFR
Outline: (§1)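 Most kinases used the Z'Lyte read-out: a FRET-labelled peptide, protease development, and coumarin/fluorescein emission ratio. Some used Adapta (ADP TR-FRET) or a kinase cascade. Protease- and fluorescence-interference control wells were included. Values above 100% or below 0% were taken as maximal or no inhibition.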

CHEK1 = molecular target: T1, CHEK1 (Homo sapiens, UniProt O14757); test: Kinase profile screen at 5 μM, CHEK1; assay type: biochemical; conditions: read-out: inhibition of CHEK1
T1 sequence (O14757 1-476): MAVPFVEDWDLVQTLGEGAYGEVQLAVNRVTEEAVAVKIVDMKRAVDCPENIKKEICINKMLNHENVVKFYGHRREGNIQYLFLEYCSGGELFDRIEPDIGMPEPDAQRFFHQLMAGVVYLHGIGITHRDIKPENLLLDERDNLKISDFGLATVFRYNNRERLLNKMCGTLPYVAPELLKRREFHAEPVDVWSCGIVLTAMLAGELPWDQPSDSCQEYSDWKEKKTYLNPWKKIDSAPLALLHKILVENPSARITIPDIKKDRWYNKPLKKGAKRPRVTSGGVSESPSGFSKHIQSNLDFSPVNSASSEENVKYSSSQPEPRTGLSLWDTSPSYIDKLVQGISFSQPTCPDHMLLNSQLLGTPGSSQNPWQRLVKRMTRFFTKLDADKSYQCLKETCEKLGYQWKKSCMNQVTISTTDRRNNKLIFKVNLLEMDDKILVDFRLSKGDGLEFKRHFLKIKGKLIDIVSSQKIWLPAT
Outline: as §1

RAF1 = RAF1 (Homo sapiens, UniProt P04049, Y340D/Y341D); test: Z'-LYTE RAF1; assay type: biochemical; conditions: preliminary screen, small panel of kinases
PIM1 = PIM1 (Homo sapiens, UniProt P11309); test: Kinase profile screen at 5 μM, PIM1; assay type: biochemical; conditions: read-out: inhibition of PIM1
Outline: as §1

PRKCβ1 = PRKCβ1 (Homo sapiens, UniProt P05771); test: Kinase profile screen at 5 μM, PRKCβ1; assay type: biochemical; conditions: read-out: inhibition of PRKCβ1
Outline: as §1

NEK1 = molecular target: T2, NEK1 (Homo sapiens, UniProt Q96PY6); test: Z'-LYTE in vitro kinase assay, NEK1; assay type: biochemical; conditions: read-out: inhibition of NEK1
T2 sequence (Q96PY6 1-1258): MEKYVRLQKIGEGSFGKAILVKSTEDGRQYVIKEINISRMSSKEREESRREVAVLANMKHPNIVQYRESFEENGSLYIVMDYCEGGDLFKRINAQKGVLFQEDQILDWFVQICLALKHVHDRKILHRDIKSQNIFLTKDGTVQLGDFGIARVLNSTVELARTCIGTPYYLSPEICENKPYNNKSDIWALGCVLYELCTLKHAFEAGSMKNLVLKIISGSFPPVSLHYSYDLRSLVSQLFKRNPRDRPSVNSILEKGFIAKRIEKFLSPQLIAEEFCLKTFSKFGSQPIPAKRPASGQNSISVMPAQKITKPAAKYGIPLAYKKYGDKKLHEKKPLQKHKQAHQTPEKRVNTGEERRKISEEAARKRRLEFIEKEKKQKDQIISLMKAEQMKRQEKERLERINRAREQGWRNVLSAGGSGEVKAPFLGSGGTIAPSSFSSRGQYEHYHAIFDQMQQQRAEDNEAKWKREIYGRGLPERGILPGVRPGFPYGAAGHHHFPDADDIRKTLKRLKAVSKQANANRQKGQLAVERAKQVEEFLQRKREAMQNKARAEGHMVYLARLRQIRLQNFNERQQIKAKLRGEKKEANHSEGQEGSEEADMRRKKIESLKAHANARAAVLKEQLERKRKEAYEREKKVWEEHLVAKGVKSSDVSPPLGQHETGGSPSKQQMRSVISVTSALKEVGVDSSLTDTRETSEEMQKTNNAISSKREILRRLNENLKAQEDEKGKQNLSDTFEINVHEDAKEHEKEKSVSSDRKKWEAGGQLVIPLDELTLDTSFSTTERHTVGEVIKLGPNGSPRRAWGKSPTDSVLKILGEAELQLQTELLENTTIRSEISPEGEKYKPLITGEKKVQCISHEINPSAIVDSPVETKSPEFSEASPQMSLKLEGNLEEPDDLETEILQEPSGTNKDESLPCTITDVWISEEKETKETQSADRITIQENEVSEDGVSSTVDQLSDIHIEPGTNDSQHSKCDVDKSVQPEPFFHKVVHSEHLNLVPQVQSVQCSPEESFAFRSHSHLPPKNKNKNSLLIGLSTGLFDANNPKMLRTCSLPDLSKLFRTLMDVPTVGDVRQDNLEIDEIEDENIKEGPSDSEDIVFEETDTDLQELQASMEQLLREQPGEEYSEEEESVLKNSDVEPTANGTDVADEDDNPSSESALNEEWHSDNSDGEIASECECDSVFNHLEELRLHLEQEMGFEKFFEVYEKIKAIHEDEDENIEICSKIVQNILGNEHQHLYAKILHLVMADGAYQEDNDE

ACVR1B = molecular target: T3, ACVR1B (Homo sapiens, UniProt P36896); test: Kinase profile screen at 5 μM, ACVR1B; assay type: biochemical; conditions: read-out: inhibition of ACVR1B
T3 sequence (P36896 24-505): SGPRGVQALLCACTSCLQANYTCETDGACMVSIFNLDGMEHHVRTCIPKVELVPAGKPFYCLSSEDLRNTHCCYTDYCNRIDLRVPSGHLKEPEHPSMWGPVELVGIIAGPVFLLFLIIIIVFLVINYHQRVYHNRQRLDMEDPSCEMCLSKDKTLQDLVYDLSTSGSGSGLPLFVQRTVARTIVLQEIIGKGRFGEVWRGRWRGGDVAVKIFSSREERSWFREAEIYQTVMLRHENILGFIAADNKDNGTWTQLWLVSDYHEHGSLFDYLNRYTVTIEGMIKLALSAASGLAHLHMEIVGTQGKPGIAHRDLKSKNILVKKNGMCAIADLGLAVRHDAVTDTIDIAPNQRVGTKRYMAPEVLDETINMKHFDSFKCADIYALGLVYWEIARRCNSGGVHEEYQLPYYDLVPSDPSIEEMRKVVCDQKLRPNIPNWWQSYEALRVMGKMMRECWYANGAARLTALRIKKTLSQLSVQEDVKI
Outline: as §1

AKT2 [3] = molecular target: T4, AKT2 (Homo sapiens, UniProt P31751); test: Z'-LYTE in vitro kinase assay, AKT2; assay type: biochemical; conditions: preliminary screen, small panel of kinases
KDR (VEGFR2) = KDR (VEGFR2) (Homo sapiens, UniProt P35968); test: Z'-LYTE in vitro kinase assay, KDR; assay type: biochemical; conditions: read-out: inhibition of KDR
IRAK4 = molecular target: T5, IRAK4 (Homo sapiens, UniProt Q9NWZ3); test: Kinase profile screen at 5 μM, IRAK4; assay type: biochemical; conditions: read-out: inhibition of IRAK4
T5 sequence (Q9NWZ3 1-460): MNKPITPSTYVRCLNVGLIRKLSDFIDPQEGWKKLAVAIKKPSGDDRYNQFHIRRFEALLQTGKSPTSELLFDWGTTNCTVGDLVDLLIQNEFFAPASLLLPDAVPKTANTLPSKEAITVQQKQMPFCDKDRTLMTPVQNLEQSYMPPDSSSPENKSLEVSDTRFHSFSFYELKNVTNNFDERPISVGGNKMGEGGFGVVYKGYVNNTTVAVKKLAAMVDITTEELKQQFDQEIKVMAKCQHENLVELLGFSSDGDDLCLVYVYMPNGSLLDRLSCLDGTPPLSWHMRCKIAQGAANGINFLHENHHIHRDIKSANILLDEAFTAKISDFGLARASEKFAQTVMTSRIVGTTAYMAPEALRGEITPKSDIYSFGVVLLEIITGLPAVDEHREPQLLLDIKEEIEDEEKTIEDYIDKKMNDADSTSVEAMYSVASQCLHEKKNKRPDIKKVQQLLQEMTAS
Outline: as §1

CDK7 = CDK7 (Homo sapiens, UniProt P50613); test: Kinase profile screen at 5 μM, CDK7; assay type: biochemical; conditions: read-out: inhibition of CDK7
Outline: as §1

AKT1 (PKB alpha) = AKT1 (PKB alpha) (Homo sapiens, UniProt P31749); test: Z'-LYTE in vitro kinase assay, AKT1; assay type: biochemical; conditions: preliminary screen, small panel of kinases
panel of 50 kinases = test: Kinase profile screen, 50-kinase panel; assay type: biochemical; conditions: 5 μM, of fifty kinases tested
Outline: as §1

IKBKB (IKKβ) = molecular target: T6, IKBKB (IKKβ) (Homo sapiens, UniProt O14920); test: Z'-LYTE in vitro kinase assay, IKKβ; assay type: biochemical; conditions: preliminary screen, small panel of kinases
T6 sequence (O14920 1-756): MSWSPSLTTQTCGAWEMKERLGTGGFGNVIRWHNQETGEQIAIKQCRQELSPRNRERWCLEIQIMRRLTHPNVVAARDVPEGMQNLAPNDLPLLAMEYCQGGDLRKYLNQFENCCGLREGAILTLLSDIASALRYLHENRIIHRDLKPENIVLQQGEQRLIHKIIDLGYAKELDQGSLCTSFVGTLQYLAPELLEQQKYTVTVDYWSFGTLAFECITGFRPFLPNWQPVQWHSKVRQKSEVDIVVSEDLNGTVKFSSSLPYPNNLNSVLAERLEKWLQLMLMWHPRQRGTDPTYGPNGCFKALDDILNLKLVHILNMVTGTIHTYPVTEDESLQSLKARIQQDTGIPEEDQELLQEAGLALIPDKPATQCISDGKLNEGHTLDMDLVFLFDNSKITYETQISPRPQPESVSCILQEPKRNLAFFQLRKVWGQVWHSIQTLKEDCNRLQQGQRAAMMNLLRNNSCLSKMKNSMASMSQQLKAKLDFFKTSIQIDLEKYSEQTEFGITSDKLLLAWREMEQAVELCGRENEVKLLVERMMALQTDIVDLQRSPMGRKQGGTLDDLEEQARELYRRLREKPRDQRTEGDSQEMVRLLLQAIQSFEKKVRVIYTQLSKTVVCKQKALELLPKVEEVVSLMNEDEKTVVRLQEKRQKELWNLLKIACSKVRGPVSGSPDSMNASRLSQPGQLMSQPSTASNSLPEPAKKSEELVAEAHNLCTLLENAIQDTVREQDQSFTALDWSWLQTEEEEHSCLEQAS

[4] = cited from earlier work
CDK2 = CDK2 (Homo sapiens, UniProt P24941); test: Kinase profile screen at 5 μM, CDK2; assay type: biochemical; conditions: read-out: inhibition of CDK2
Outline: as §1

AKT2 [5] = molecular target: T4, AKT2; test: ADP Quest enzyme kinetics, Michaelis-Menten global analysis; assay type: biochemical; conditions: varying ATP and inhibitor concentrations
Outline: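 Purified recombinant human AKT2 with Crosstide peptide substrate; reactions run 10-90 min using fresh samples at varying ATP and inhibitor concentrations. ADP Quest enzyme-coupled fluorescence gave total ADP, and rates came from ADP formed over time. Rates were fitted by global non-linear regression to Michaelis-Menten competitive (shared Ki and Vmax) and mixed (shared Ki, α) models, with Ki and Vmax >0.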

MEK1 = MEK1 (Homo sapiens, UniProt Q02750); test: Z'-LYTE MAP2K1; assay type: biochemical; conditions: preliminary screen, small panel of kinases
Chain of MEK1 (Q02750 whole entry): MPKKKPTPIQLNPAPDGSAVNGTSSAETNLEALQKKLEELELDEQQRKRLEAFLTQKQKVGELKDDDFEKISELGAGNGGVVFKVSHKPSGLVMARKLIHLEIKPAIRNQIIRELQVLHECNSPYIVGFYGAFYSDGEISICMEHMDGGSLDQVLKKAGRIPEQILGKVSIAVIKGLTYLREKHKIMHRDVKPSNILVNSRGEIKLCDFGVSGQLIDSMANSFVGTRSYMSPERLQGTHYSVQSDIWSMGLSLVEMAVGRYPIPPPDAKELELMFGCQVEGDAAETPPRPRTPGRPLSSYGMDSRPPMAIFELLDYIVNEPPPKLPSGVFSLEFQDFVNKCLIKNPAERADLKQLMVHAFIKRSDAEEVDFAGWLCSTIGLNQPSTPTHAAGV

Chain of cytoplasmic tyrosine kinase Src (P12931 whole entry): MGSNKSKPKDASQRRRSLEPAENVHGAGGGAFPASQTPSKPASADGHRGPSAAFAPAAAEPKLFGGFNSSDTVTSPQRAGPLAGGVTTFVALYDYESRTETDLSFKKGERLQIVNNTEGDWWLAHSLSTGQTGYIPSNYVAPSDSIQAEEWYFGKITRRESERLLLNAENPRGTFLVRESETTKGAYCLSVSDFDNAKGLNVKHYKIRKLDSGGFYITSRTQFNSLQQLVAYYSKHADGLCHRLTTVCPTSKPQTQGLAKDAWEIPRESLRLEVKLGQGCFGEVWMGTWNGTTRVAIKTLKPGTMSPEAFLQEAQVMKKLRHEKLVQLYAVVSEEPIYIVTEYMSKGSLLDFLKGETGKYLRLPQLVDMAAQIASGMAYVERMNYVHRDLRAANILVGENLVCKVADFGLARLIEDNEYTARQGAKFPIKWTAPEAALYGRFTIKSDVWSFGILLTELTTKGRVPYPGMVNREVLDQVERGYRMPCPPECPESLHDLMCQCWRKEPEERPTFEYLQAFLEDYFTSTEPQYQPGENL
T4 sequence (P31751 whole entry): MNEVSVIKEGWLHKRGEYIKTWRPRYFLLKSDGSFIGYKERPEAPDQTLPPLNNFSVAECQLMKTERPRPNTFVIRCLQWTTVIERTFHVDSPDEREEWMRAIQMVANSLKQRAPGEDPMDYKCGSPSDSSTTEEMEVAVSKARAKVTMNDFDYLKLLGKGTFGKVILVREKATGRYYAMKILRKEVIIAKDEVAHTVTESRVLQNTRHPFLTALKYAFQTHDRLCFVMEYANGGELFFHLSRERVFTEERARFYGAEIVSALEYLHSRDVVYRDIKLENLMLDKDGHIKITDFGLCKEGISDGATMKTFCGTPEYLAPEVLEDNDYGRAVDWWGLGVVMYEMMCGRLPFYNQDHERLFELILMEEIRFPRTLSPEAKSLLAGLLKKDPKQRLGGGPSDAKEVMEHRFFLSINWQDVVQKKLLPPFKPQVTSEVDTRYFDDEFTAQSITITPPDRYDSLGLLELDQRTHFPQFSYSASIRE
Chain of receptor tyrosine kinase IGFR (P08069 31-1367): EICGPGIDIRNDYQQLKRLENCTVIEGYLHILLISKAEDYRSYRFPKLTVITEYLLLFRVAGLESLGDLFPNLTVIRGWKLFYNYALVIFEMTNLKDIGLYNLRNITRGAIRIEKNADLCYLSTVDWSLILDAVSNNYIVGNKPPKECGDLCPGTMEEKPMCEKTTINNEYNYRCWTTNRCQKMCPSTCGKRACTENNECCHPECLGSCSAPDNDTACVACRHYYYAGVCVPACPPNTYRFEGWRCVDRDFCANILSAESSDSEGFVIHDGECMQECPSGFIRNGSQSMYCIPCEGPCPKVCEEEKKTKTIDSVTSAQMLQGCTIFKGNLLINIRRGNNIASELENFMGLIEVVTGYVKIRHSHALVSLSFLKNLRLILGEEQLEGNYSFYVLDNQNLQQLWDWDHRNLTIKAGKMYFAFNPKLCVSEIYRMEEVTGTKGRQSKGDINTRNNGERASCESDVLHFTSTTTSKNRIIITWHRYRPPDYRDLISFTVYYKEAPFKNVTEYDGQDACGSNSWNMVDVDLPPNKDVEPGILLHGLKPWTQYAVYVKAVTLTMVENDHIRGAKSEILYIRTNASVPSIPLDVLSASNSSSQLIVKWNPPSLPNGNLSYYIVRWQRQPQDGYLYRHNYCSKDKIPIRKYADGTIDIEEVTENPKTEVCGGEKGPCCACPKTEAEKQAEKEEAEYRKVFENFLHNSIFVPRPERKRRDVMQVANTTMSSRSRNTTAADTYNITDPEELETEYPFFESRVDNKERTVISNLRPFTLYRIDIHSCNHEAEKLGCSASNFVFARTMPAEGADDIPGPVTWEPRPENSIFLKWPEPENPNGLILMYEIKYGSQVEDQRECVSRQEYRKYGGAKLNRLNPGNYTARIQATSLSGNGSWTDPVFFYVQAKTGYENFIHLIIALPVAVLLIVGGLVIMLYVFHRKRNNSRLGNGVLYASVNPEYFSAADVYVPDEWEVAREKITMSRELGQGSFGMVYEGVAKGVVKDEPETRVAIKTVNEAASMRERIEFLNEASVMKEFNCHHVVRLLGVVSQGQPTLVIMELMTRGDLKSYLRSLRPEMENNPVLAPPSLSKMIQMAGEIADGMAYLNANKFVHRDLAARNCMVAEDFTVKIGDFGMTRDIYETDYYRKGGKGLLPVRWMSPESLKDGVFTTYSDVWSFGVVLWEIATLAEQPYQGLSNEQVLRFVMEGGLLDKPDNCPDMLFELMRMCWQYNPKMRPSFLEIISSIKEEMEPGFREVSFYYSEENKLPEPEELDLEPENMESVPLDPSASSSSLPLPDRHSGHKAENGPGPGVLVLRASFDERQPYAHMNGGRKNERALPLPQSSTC
Chain of AKT1 (PKB alpha) (P31749 whole entry): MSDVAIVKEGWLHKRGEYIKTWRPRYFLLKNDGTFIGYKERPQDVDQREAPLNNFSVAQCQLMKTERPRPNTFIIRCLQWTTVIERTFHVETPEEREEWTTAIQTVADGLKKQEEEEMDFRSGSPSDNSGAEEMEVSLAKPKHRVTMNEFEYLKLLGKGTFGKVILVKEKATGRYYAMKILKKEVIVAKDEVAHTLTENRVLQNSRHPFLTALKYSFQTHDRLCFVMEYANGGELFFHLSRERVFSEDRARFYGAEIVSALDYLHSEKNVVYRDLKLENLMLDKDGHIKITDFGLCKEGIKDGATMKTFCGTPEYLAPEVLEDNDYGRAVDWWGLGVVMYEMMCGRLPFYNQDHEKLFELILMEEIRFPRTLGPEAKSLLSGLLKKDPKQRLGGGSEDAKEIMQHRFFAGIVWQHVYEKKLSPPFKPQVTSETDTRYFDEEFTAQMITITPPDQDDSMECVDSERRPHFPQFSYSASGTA
Chain of PRKCβ1 (P05771 whole entry): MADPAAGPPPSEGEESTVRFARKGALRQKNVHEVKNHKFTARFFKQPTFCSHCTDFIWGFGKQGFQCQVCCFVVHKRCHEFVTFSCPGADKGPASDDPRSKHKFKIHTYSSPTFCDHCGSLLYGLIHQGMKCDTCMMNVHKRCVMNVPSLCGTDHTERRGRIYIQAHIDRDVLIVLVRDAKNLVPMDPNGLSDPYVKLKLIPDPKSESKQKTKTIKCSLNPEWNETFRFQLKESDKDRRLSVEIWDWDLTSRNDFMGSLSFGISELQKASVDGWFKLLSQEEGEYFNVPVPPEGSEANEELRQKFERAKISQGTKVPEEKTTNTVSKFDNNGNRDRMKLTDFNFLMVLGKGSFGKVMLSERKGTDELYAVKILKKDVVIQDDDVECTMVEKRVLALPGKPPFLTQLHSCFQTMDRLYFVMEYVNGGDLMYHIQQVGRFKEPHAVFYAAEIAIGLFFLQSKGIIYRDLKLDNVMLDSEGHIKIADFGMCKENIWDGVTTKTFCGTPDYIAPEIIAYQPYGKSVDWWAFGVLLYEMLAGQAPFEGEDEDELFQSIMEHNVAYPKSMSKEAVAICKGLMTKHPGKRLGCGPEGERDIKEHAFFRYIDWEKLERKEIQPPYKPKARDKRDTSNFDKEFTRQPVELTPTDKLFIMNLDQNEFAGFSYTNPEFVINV
Chain of PIM1 (P11309 whole entry, species assumed): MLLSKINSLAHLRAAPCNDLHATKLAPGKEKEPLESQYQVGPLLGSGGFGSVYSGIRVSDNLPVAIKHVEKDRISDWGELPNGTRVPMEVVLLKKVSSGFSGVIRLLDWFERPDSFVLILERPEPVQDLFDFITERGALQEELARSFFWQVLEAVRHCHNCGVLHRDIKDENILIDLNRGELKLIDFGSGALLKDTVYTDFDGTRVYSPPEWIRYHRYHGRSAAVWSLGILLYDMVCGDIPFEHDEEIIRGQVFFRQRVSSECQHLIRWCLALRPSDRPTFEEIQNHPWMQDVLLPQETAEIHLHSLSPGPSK
Chain of RAF1 (P04049 306-648 Y340D/Y341D limits assumed): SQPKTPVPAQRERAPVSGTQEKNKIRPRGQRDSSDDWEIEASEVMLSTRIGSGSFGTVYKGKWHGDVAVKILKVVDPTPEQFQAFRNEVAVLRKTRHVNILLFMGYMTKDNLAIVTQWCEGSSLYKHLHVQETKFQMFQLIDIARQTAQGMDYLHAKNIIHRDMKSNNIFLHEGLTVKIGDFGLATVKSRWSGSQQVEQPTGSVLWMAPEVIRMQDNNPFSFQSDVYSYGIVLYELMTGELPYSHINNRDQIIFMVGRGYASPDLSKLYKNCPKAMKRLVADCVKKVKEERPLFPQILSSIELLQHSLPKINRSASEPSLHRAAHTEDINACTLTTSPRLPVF

In the case of `O=C1/C(=C/c2ccccc2F)CNC/C1=C\c1ccccc1F` [Compound 3, 3,5-bis(2-flurobenzylidene)piperidin-4-one], the “inhibition of IGFR” value [1] is listed as “no measurable inhibition”, the “inhibition of Src” value [2] is listed as “weak effect” and the “mechanism of IKKβ blockade” value (IKKβ) is listed as “mixed mechanism”.

In the case of `O=C1/C(=C/c2ccccn2)CNC/C1=C\c1ccccn1` [Compound 4, 3,5-Bis(2-pyridinylmethylidene)-4-piperidone], the “inhibition of IGFR” value [1] was “no measurable inhibition”, the inhibition at 5 µM (EGFR) was no more than 10% and the inhibition at 5 µM (CHEK1) was no less than 85%. The “inhibition of Src” value [2] was “weak effect”, the “inhibition of RAF1” value (RAF1) was “moderate inhibition” and the inhibition at 5 µM (PIM1) was no more than 10%. It also gave an inhibition at 5 µM (PRKCβ1) of no less than 85%, an inhibition at 5 µM (NEK1) of no less than 85% and an inhibition at 5 µM (ACVR1B) of no more than 10%. The “inhibition of AKT2” value (AKT2 [3]) was “significantly increased blocking action”, the inhibition at 5 µM (KDR (VEGFR2)) was no less than 85% and the inhibition at 5 µM (IRAK4) was no more than 10%. For the same molecule, the inhibition at 5 µM (CDK7) was no more than 10%, the “inhibition of AKT1” value (AKT1 (PKB alpha)) was “significantly increased blocking action” and the “number of kinases inhibited at ≤40%” value (panel of 50 kinases) was 28. For the same molecule, the “number of kinases with 40-80% inhibition (modestly blocked)” value (panel of 50 kinases) was “twelve”, the “inhibition of IKKβ” value (IKBKB (IKKβ)) was “moderate inhibition” and the “kinase suppression by comparison with curcumin” value [4] was no less than 10 fold. The inhibition at 5 µM (CDK2) was no more than 10%, the “α (mixed-model parameter, global analysis of Michaelis-Menten graph)” value (AKT2 [5]) was 31 and the “inhibition of MEK1” value (MEK1) was “moderate inhibition”.

— article PMC3927397 (Journal of medicinal chemistry, 2013)
